# Experimental data collected from several papers.
# Lines come from different studies, so protocols differ.
Compound,system,setting,Papp [×10⁻⁶ cm/s]
Cc1nonc1Cn1nnc2c(N3CC[C@H](O)C3)nc(C(C)(C)C)nc21,PAMPA,,2.2
COCCOCCOCCOc1c(OC)cc2cc(C(=O)N3C[C@@H](CCl)c4c3cc(O)c3[nH]c(C(=O)OC)cc43)[nH]c2c1OC,PAMPA,"1 µM, 5 h, pH 7.4",4.2
O=C(Nc1ccc2c(c1)B(O)OC2)c1ccccc1OCc1ccccc1,PAMPA,"200 µM, 5 h, pH 7.4",1.2
Cc1nc([C@@](C)(CC2CC2)NC(=O)c2cc(OCC(F)(F)F)c(C3CC3)cn2)no1,PAMPA,,2.44
COc1ccc(C[C@@H]2NC(=O)[C@@H](CC(C)C)NC(=O)CNC(=O)[C@H](CC(C)C)NC(=O)[C@@H](CC(C)C)NC(=O)[C@H]3CCCN3C2=O)cc1,PAMPA,"10 µM, 7 h",9.1
N#Cc1ccc(COc2cccc(C(=O)Nc3ccc4c(c3)B(O)OC4)c2)cc1,PAMPA,"200 µM, 5 h, pH 7.4",0.076
CC[C@@H](C)[C@@H]1NC(=O)[C@@H](CC(C)C)NC(=O)CN(C)C(=O)[C@H]([C@H](C)CC)NC(=O)[C@@H](CC(C)C)NC(=O)CN(C)C1=O,PAMPA,,38
O=S(=O)(Nc1ccc2c(c1)B(O)OC2)c1ccc(Cl)cc1,PAMPA,"200 µM, 5 h, pH 7.4",1.7
O=c1cc(-c2ccccc2)oc2c(O)c(O)ccc12,PAMPA-BBB,"1 µM, 18 h",6.32
CN1CCN([C@@H](c2ccccc2)c2ccc(Cl)cc2)CC1,PAMPA,,1830
O=C(Nc1ccc2c(c1)B(O)OC2)c1ccc(OCc2ccc(Cl)cc2)cc1,PAMPA,"200 µM, 5 h, pH 7.4",4.4
O=c1cc(-c2ccc(O)cc2)oc2cc(O)cc(O)c12,PAMPA-BBB,"1 µM, 18 h",13.9
O=C1NC(=O)C(c2ccccc2)(c2ccccc2)N1,PAMPA,"200 µM, 5 h, pH 7.4",6.1
COCCOCCOc1c(OC)cc2cc(C(=O)N3C[C@@H](CCl)c4c3cc(O)c3[nH]c(C(=O)OC)cc43)[nH]c2c1OC,PAMPA,"1 µM, 5 h, pH 7.4",3.6
CC[C@H](C)[C@@H]1NC(=O)[C@H](CC(C)C)NC(=O)[C@@H](CC(C)C)NC(=O)[C@H]2CCCN2C(=O)[C@H](Cc2ccc(OC)cc2)NC(=O)[C@@H](CC(C)C)NC1=O,PAMPA,"10 µM, 7 h",11.9
